Test results: ChEMBL document CHEMBL4145574, “Inhibition of Breast Cancer Cell Migration by Cyclotides Isolated from Pombalia calceolaria” (J Nat Prod, 2018)
Where a SMILES comes first, the peptide text is derived from it. Bridges are numbered along the chain shown (N, C = ends).

Assays:
MDA-MB-231 [1] = assay: Cytotoxicity against human MDA-MB-231 cells assessed as cell detachment at 10 uM; type: cell-based; conditions: mda-mb-231, 10 µM
Summary of the method: (§1)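 Toxicity was judged visually during the wound-healing assay. MDA-MB-231 monolayers were scratched, then incubated 22 h at 37 °C in medium with 10% FBS and compound at 10, 5, 2 or 1 μM. Cells were scored for detachment and for morphological change (volume reduction, membrane disintegration).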

MDA-MB-231 [2] = assay: Cytotoxicity against human MDA-MB-231 cells assessed as membrane disintegration at 10 uM; type: cell-based; conditions: mda-mb-231, 10 µM; summary of the method: as §1
MDA-MB-231 [3] = assay: Cytotoxicity against human MDA-MB-231 cells assessed as reduction in cell volume at 10 uM; type: cell-based; conditions: mda-mb-231, 10 µM; summary of the method: as §1
MDA-MB-231 [4] = assay: Cytotoxicity against human MDA-MB-231 cells assessed as cell death after 24 hrs by MTS assay; type: functional, cell-based; conditions: MDA-MB-231, 24 h
Summary of the method: (§2)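 MDA-MB-231 cells in DMEM with 10% FBS at 37 °C, 5% CO2, seeded at 4 × 10^3 cells/well. After 24 h, seven concentrations (20−0.03 μM) were added in triplicate, with doxorubicin as control. After 24 h exposure, MTS was added for 4 h at 37 °C and absorbance read at 490 nm. Viability is relative to control wells; IC50 is from nonlinear regression. At least two independent experiments.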

MDA-MB-231 [5] = assay: Cytotoxicity against human MDA-MB-231 cells assessed as reduction in cell volume at 2 to 5 uM; type: cell-based; conditions: mda-mb-231, 5 µM; summary of the method: as §1
MDA-MB-231 [6] = assay: Cytotoxicity against human MDA-MB-231 cells assessed as membrane disintegration at 2 to 5 uM; type: cell-based; conditions: mda-mb-231, 5 µM; summary of the method: as §1
MDA-MB-231 [7] = assay: Cytotoxicity against human MDA-MB-231 cells assessed as cell detachment at 2 to 5 uM; type: cell-based; conditions: mda-mb-231, 5 µM; summary of the method: as §1
MDA-MB-231 [8] = assay: Inhibition of cell migration in human MDA-MB-231 cells at 1 uM incubated for 22 hrs by scratch wound healing assay relative to control; conditions: MDA-MB-231, 22 h
MDA-MB-231 [9] = assay: Cytotoxicity against human MDA-MB-231 cells assessed as cell death at 20 uM after 24 hrs by MTS assay relative to control; type: functional; summary of the method: as §2
MDA-MB-231 [10] = assay: Inhibition of cell migration in human MDA-MB-231 cells at 5 uM incubated for […] by scratch wound healing assay relative to control; type: functional
Summary of the method: (§3)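 MDA-MB-231 cells were seeded at 1 × 10^5 cells/well and grown to a confluent monolayer, then scratched with a pipet tip. Debris was rinsed with FBS-free medium. Cells were incubated 22 h at 37 °C in 10% FBS medium with compound (10, 5, 2, 1 μM), with colchicine as positive control. Wound areas were imaged at 0 and 22 h and measured. Two independent experiments in triplicate, reported as mean ± SD.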

MDA-MB-231 [11] = assay: Inhibition of cell migration in human MDA-MB-231 cells at 2 uM incubated for […] by scratch wound healing assay relative to control; type: functional; summary of the method: as §3
MDA-MB-231 [12] = assay: Inhibition of cell migration in human MDA-MB-231 cells at 10 uM […] by scratch wound healing assay relative to control; type: functional; conditions: MDA-MB-231, 22 h, in the assay text read “22 hrs” for “24 hrs”
Summary of the method: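 MDA-MB-231 cells in DMEM + 10% FBS, 37 °C, 5% CO2; 1 × 10^5 cells/well grown to confluence, monolayer scratched with pipet tip, debris rinsed with FBS-free medium. Incubated 22 h at 37 °C in 10% FBS medium with compound (10, 5, 2, 1 μM). Wound areas imaged at 0 and 22 h and measured; cell toxicity judged visually. Colchicine positive control. Two independent experiments in triplicate, mean ± SD.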

SMILES: CC[C@H](C)[C@@H]1NC(=O)[C@H](C)NC(=O)[C@H](CO)NC(=O)[C@H](CO)NC(=O)[C@H]([C@@H](C)CC)NC(=O)[C@@H]2CSSC[C@@H]3NC(=O)[C@H](C(C)C)NC(=O)[C@H](CCCN)NC(=O)[C@H](CC(N)=O)NC(=O)[C@H](CCCN)NC(=O)[C@@H]4CSSC[C@H](NC(=O)[C@H](CO)NC(=O)[C@H](CCC(=O)O)NC(=O)CNC(=O)[C@H](CSSC[C@H](NC(=O)CNC1=O)C(=O)N[C@@H](CO)C(=O)N4)NC(=O)[C@@H]1CCCN1C(=O)[C@H]([C@@H](C)CC)NC(=O)CNC[C@@H](C(N)=O)NC(=O)[C@H](CCCN)NC(=O)[C@H](Cc1ccc(O)cc1)NC3=O)C(=O)N[C@@H](C(C)C)C(=O)N[C@@H](Cc1c[nH]c3ccccc13)C(=O)N[C@@H]([C@@H](C)CC)C(=O)N1CCC[C@H]1C(=O)N2 [listing 1 of 2 here]
- Activity (MDA-MB-231 [1]): Toxic
- Activity (MDA-MB-231 [2]): Toxic
- Activity (MDA-MB-231 [3]): Toxic
- IC50 (MDA-MB-231 [4]): 9800 nM

SMILES: CC[C@H](C)[C@@H]1NC(=O)[C@H](C)NC(=O)[C@H]([C@@H](C)O)NC(=O)[C@H]([C@@H](C)CC)NC(=O)[C@H]([C@@H](C)O)NC(=O)[C@@H]2CSSC[C@@H]3NC(=O)[C@H](C(C)C)NC(=O)[C@H](CCCNC(=N)N)NC(=O)[C@H](CC(=O)O)NC(=O)[C@H](CCCNC(=N)N)NC(=O)[C@@H]4CSSC[C@H](NC(=O)[C@H](CO)NC(=O)[C@H](CCC(=O)O)NC(=O)[C@H](C)NC(=O)[C@H](CSSC[C@H](NC(=O)CNC(=O)[C@H](CC(C)C)NC1=O)C(=O)N[C@@H](CO)C(=O)N4)NC(=O)[C@@H]1CCCN1C(=O)[C@H](CC(C)C)NC(=O)CNC(=O)[C@H](CC(=O)O)NC(=O)[C@H](Cc1ccc(O)cc1)NC3=O)C(=O)N[C@@H](C(C)C)C(=O)N[C@@H](Cc1ccccc1)C(=O)N[C@@H]([C@@H](C)CC)C(=O)N1CCC[C@H]1C(=O)N2 (cyclo(AESCVFIPCTITAILGCSCRDRVCYDGLPC); disulfide 4-19, 9-24, 17-30) [listing 1 of 2 here]
- Activity (MDA-MB-231 [1]): Toxic
- Activity (MDA-MB-231 [5]): Toxic
- Activity (MDA-MB-231 [6]): Toxic
- Activity (MDA-MB-231 [2]): Toxic
- Activity (MDA-MB-231 [3]): Toxic
- IC50 (MDA-MB-231 [4]): 1800 nM
- Activity (MDA-MB-231 [7]): Toxic

SMILES: CC[C@H](C)[C@@H]1NC(=O)[C@H](C)NC(=O)[C@H]([C@@H](C)O)NC(=O)[C@H]([C@@H](C)CC)NC(=O)[C@H]([C@@H](C)O)NC(=O)[C@@H]2CSSC[C@@H]3NC(=O)[C@H](C(C)C)NC(=O)[C@H](CCCNC(=N)N)NC(=O)[C@H](CC(=O)O)NC(=O)[C@H](CCCNC(=N)N)NC(=O)[C@@H]4CSSC[C@H](NC(=O)[C@H](CO)NC(=O)[C@H](CCC(=O)O)NC(=O)[C@H](C)NC(=O)[C@H](CSSC[C@H](NC(=O)CNC(=O)[C@H](CC(C)C)NC1=O)C(=O)N[C@@H](CO)C(=O)N4)NC(=O)[C@@H]1CCCN1C(=O)[C@H](CC(C)C)NC(=O)CNC(=O)[C@H](CC(=O)O)NC(=O)[C@H](Cc1ccc(O)cc1)NC3=O)C(=O)N[C@@H](C(C)C)C(=O)N[C@@H](Cc1ccccc1)C(=O)N[C@@H]([C@@H](C)CC)C(=O)N1CCC[C@H]1C(=O)N2 (cyclo(AESCVFIPCTITAILGCSCRDRVCYDGLPC); disulfide 4-19, 9-24, 17-30) [listing 2 of 2 here]
- inhibition at 1 µM (MDA-MB-231 [8]): 0%
- Activity (MDA-MB-231 [9]): >80%

SMILES: CC[C@H](C)[C@@H]1NC(=O)[C@H](C)NC(=O)[C@H](CO)NC(=O)[C@H](CO)NC(=O)[C@H]([C@@H](C)CC)NC(=O)[C@@H]2CSSC[C@@H]3NC(=O)[C@H](C(C)C)NC(=O)[C@H](CCCN)NC(=O)[C@H](CC(N)=O)NC(=O)[C@H](CCCN)NC(=O)[C@@H]4CSSC[C@H](NC(=O)[C@H](CO)NC(=O)[C@H](CCC(=O)O)NC(=O)CNC(=O)[C@H](CSSC[C@H](NC(=O)CNC1=O)C(=O)N[C@@H](CO)C(=O)N4)NC(=O)[C@@H]1CCCN1C(=O)[C@H]([C@@H](C)CC)NC(=O)CNC[C@@H](C(N)=O)NC(=O)[C@H](CCCN)NC(=O)[C@H](Cc1ccc(O)cc1)NC3=O)C(=O)N[C@@H](C(C)C)C(=O)N[C@@H](Cc1c[nH]c3ccccc13)C(=O)N[C@@H]([C@@H](C)CC)C(=O)N1CCC[C@H]1C(=O)N2 [listing 2 of 2 here]
- inhibition at 1 µM (MDA-MB-231 [8]): 15%
- Activity (MDA-MB-231 [9]): >80%
- inhibition at 5 µM (MDA-MB-231 [10]): 60%
- inhibition at 2 µM (MDA-MB-231 [11]): 50%

SMILES: CC[C@H](C)[C@@H]1NC(=O)[C@H](C)NC(=O)[C@H]([C@@H](C)O)NC(=O)[C@H](C(C)C)NC(=O)[C@@H]2CSSC[C@@H]3NC(=O)[C@H](C(C)C)NC(=O)[C@H](CCCNC(=N)N)NC(=O)[C@H](CC(=O)O)NC(=O)[C@H](CCCN)NC(=O)[C@@H]4CSSC[C@H](NC(=O)[C@H](CO)NC(=O)[C@H](CCC(=O)O)NC(=O)[C@H](C)NC(=O)[C@H](CSSC[C@H](NC(=O)CNC(=O)[C@H](CC(C)C)NC1=O)C(=O)N[C@@H](CO)C(=O)N4)NC(=O)[C@@H]1CCCN1C(=O)[C@H]([C@@H](C)CC)NC(=O)CNC(=O)[C@H](CC(N)=O)NC(=O)[C@H](Cc1ccc(O)cc1)NC3=O)C(=O)N[C@@H](C(C)C)C(=O)N[C@@H](Cc1ccccc1)C(=O)N[C@@H]([C@@H](C)CC)C(=O)N1CCC[C@H]1C(=O)N2 [listing 1 of 2 here]
- inhibition at 1 µM (MDA-MB-231 [8]): 0%
- Activity (MDA-MB-231 [9]): >80%

SMILES: COc1cccc2c1C(=O)c1c(O)c3c(c(O)c1C2=O)C[C@@](O)(C(=O)CO)C[C@@H]3O[C@H]1C[C@H](N)[C@H](O)[C@H](C)O1 [DOXORUBICIN]
- IC50 (MDA-MB-231 [4]): 900 nM

SMILES: CC[C@H](C)[C@@H]1NC(=O)[C@H](C)NC(=O)[C@H]([C@@H](C)O)NC(=O)[C@H](C(C)C)NC(=O)[C@@H]2CSSC[C@@H]3NC(=O)[C@H](C(C)C)NC(=O)[C@H](CCCNC(=N)N)NC(=O)[C@H](CC(=O)O)NC(=O)[C@H](CCCN)NC(=O)[C@@H]4CSSC[C@H](NC(=O)[C@H](CO)NC(=O)[C@H](CCC(=O)O)NC(=O)[C@H](C)NC(=O)[C@H](CSSC[C@H](NC(=O)CNC(=O)[C@H](CC(C)C)NC1=O)C(=O)N[C@@H](CO)C(=O)N4)NC(=O)[C@@H]1CCCN1C(=O)[C@H]([C@@H](C)CC)NC(=O)CNC(=O)[C@H](CC(N)=O)NC(=O)[C@H](Cc1ccc(O)cc1)NC3=O)C(=O)N[C@@H](C(C)C)C(=O)N[C@@H](Cc1ccccc1)C(=O)N[C@@H]([C@@H](C)CC)C(=O)N1CCC[C@H]1C(=O)N2 [listing 2 of 2 here]
- Activity (MDA-MB-231 [1]): Toxic
- Activity (MDA-MB-231 [5]): Toxic
- Activity (MDA-MB-231 [6]): Toxic
- Activity (MDA-MB-231 [2]): Toxic
- Activity (MDA-MB-231 [3]): Toxic
- IC50 (MDA-MB-231 [4]): 2700 nM
- Activity (MDA-MB-231 [7]): Toxic

SMILES: COc1cc2c(c(OC)c1OC)-c1ccc(OC)c(=O)cc1[C@@H](NC(C)=O)CC2 [COLCHICINE]
- inhibition at 1 µM (MDA-MB-231 [8]): 75%
- inhibition at 10 µM (MDA-MB-231 [12]): 85%
